Experimental data taken from ChEMBL document CHEMBL2390820, “3-Biphenylimidazo[1,2-a]pyridines or [1,2-b]pyridazines and analogues, novel Flaviviridae inhibitors” (Eur J Med Chem, 2013).
≈ marks a conversion by molar mass, not a printed value.

Key:
[1] = Cytotoxicity against human Huh5-2 cells assessed as growth inhibition after 3 days by MTS assay; assay type: cell-based, Huh-5-2
Method in brief: (§1)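 MDBK or Huh 5-2 cells were seeded at 5 × 10³/well in MEM-FCS, with serial compound dilutions added 24 h later. Cells proliferated 3 days at 37 °C, then metabolic activity was read by MTS/PMS. CC50 is the concentration inhibiting proliferation of exponentially growing cells by 50%, by linear interpolation.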

[2] = Selectivity index, ratio of CC50 for Huh5-2 cells to EC50 for HCV genotype 1b infected in Huh5-2 cells; design: species or system Huh-5-2
Method in brief: (§2)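 Selectivity index is the ratio of CC50 from the 3-day MTS/PMS proliferation assay to EC50 in the same cell line. For Huh 5-2 the EC50 is from the luciferase replicon assay; for MDBK it is from the MTS CPE assay.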

[3] = Cytotoxicity against MDBK cells assessed as growth inhibition after 3 days by MTS assay; assay type: cell-based, Bos taurus; settings: cattle; method in brief: as §1
[4] = Antiviral activity against BVDV NADL infected in MDBK cells assessed as inhibition of virus-induced cytopathic effect formation after 5 days by MTS assay; assay type: functional, cell-based, Bovine viral diarrhea virus 1-NADL; settings: Bovine viral diarrhea virus isolates and strains, 120 h
Method in brief: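 MDBK cells were seeded at 5 × 10³/well in MEM-FCS and held 24 h at 37 °C, 5% CO₂. Medium was replaced with 5-fold serial compound dilutions, then BVDV inoculum was added at MOI 2. CPE was read by MTS as OD at 490 nm. EC50 is the concentration giving 50% protection against virus-induced CPE, by linear interpolation.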

[5] = Selectivity index, ratio of CC50 for MDBK cells to EC50 for BVDV NADL infected in MDBK cells; method in brief: as §2
Hepatitis C virus = experiment: Antiviral activity against HCV genotype 1b infected in Huh5-2 cells assessed as inhibition of viral replication after 4 days by luciferase reporter gene assay; assay type: functional, organism-based, Hepacivirus hominis, Huh-5-2; settings: for EC50: Hepatitis C virus, genotype 1b, Huh-5-2, 96 h
Method in brief: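 Huh 5-2 cells carrying the HCV subgenomic luciferase replicon were seeded at 5 × 10³/well with compound and incubated 4 days at 37 °C. Medium was removed and luciferase activity quantified. EC50 is the minimum concentration reducing replicon-driven luciferase signal by 50%.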

EC50 (Hepatitis C virus) [µg/mL] | SMILES | CC50 at 72 h [1] [µg/mL] | Ratio CC50/EC50 [2] | CC50 at 72 h [3] [µg/mL] | EC50 [4] [µg/mL] | Ratio CC50/EC50 [5] | inhibition (INH) (Hepatitis C virus) [%]
14.7 (≈ 32 µM) | COc1ccccc1-c1nc2ccc(-c3ccsc3)nn2c1-c1cccc(-c2ccccc2)c1 | 97.4 (≈ 212 µM) | 6.6 | 10.4 (≈ 22.6 µM) | 3.4 (≈ 7.4 µM) | 3.1 | 
11.1 (≈ 30 µM) | Fc1ccc(-c2nc3ccccn3c2-c2cccc(-c3ccsc3)c2)cc1 | 56.7 (≈ 153 µM) | 5.1 | 7 (≈ 18.9 µM) | 2.3 (≈ 6.21 µM) | 3 | 
15.1 (≈ 33.6 µM) | COc1ccccc1-c1nc2ccc(-c3ccsc3)nn2c1-c1cccc(-c2ccco2)c1 | 54.3 (≈ 121 µM) | 3.6 |  |  |  | 
> 112 | Fc1ccc(-c2nc3ccc(-c4ccsc4)nn3c2-c2ccc(-c3ccccc3)cc2)cc1 | > 112 | >1 | > 50 | > 50 | >1 | 
89.5 (≈ 254 µM) | c1ccc(-c2cccc(-c3cnc4ccc(-c5ccsc5)cn34)c2)cc1 | > 142 | >1.6 | > 100 | > 100 | >1 | 
56.8 (≈ 124 µM) | COc1ccc(-c2nc3ccc(-c4ccsc4)cn3c2-c2cccc(-c3ccccc3)c2)cc1 | > 109 | >1.9 | > 100 | 22.7 (≈ 49.5 µM) | >4.4 | 
11.1 (≈ 24.6 µM) | Fc1ccc(-c2nc3ccc(N4CCOCC4)nn3c2-c2ccccc2-c2ccccc2)cc1 | 11.1 (≈ 24.6 µM) | 1 | 31 (≈ 68.8 µM) | 11 (≈ 24.4 µM) | 3 | 
53.1 (≈ 125 µM) | CCOC(=O)c1nc2ccc(-c3ccsc3)cn2c1-c1cccc(-c2ccccc2)c1 | > 118 | >2.2 | 67.7 (≈ 159 µM) | > 67.7 |  | 
8.7 (≈ 21.8 µM) | CC(C)(C)c1nc2ccc(-c3ccsc3)nn2c1-c1cccc(-c2ccoc2)c1 | 55.1 (≈ 138 µM) | 6.3 | 4.5 (≈ 11.3 µM) | 1.7 (≈ 4.26 µM) | 2.7 | 
28 (≈ 69.2 µM) | Fc1ccc(-c2nc3ccccn3c2-c2cccc(-c3cc4ccccc4o3)c2)cc1 | 54.9 (≈ 136 µM) | 2 |  |  |  | 
20.2 (≈ 55.3 µM) | Fc1ccc(-c2nc3ccccn3c2-c2cccc(-c3ccncc3)c2)cc1 | 45.5 (≈ 125 µM) | 2.3 | 7 (≈ 19.2 µM) | 0.98 (≈ 2.68 µM) | 7.1 | 
> 112 | Fc1ccc(-c2nc3ccc(-c4ccsc4)cn3c2-c2cccc(-c3ccccc3)c2)cc1 | > 112 | >1 | > 33 | 0.74 (≈ 1.66 µM) | >45 | 
11.1 (≈ 24.7 µM) | COc1ccccc1-c1nc2ccc(-c3ccsc3)nn2c1-c1cccc(-c2ccoc2)c1 | 15.7 (≈ 34.9 µM) | 1.4 | > 100 | > 100 |  | 
2.4 (≈ 5.05 µM) | COc1ccccc1-c1nc2ccc(-c3ccsc3)nn2c1-c1cccc(-c2ccc(O)cc2)c1 | 22.1 (≈ 46.5 µM) | 9.2 | > 100 | > 100 |  | 
52.2 (≈ 118 µM) | Fc1ccc(-c2nc3ccc(-c4ccccc4)cn3c2-c2cccc(-c3ccccc3)c2)cc1 | 56.8 (≈ 129 µM) | 1.09 | > 50 | 12 (≈ 27.2 µM) | >4 | 
1.63 (≈ 4.13 µM) | COc1ccc(-c2cccc(-c3c(-c4ccc(F)cc4)nc4ccccn34)c2)cc1 | 34.8 (≈ 88.2 µM) | 21.3 | > 100 | 2.8 (≈ 7.1 µM) | >36 | 
3.9 (≈ 9.16 µM) | CC(C)(C)c1nc2ccc(-c3ccsc3)nn2c1-c1cccc(-c2cccc(O)c2)c1 | 20 (≈ 47 µM) | 5.2 | > 100 | 3.7 (≈ 8.69 µM) | >26.7 | 
48.9 (≈ 125 µM) | COc1ccccc1-c1nc2ccccn2c1-c1cccc(-c2ccccc2O)c1 | 95.8 (≈ 244 µM) | 2 | 14.4 (≈ 36.7 µM) | 7.55 (≈ 19.2 µM) | 1.9 | 
3.8 (≈ 7.99 µM) | COc1ccccc1-c1nc2ccc(-c3ccsc3)nn2c1-c1cccc(-c2cccc(O)c2)c1 | 78.5 (≈ 165 µM) | 20.8 | > 100 | > 100 |  | 
10.3 (≈ 26.9 µM) | Fc1ccc(-c2cccc(-c3c(-c4ccc(F)cc4)nc4ccccn34)c2)cc1 | 54.5 (≈ 143 µM) | 5.3 | 5.4 (≈ 14.1 µM) | 3.9 (≈ 10.2 µM) | 1.4 | 
34.9 (≈ 95.8 µM) | Fc1ccc(-c2nc3ccccn3c2-c2cccc(-c3ccccc3)c2)cc1 | 60.4 (≈ 166 µM) | 1.7 |  |  |  | 
13.5 (≈ 35.5 µM) | Oc1ccc(-c2cccc(-c3c(-c4ccc(F)cc4)nc4ccccn34)c2)cc1 | 69.5 (≈ 183 µM) | 5.1 |  |  |  | 
21.8 (≈ 56.4 µM) | CN1CCN(c2cccc(-c3c(-c4ccc(F)cc4)nc4ccccn34)c2)CC1 | 60.1 (≈ 156 µM) | 2.8 |  |  |  | 

Second part, the compound before the results:

SMILES | EC50 (Hepatitis C virus) [µg/mL] | CC50 at 72 h [1] [µg/mL] | Ratio CC50/EC50 [2] | CC50 at 72 h [3] [µg/mL] | EC50 [4] [µg/mL] | Ratio CC50/EC50 [5] | inhibition (INH) (Hepatitis C virus) [%]
CN1CCN(c2ccc3nc(-c4ccc(F)cc4)c(-c4ccc(-c5ccccc5)cc4)n3n2)CC1 |  | 45.3 (≈ 97.7 µM) |  | > 50 | > 50 | >1 | 
Fc1ccc(-c2nc3ccc(-c4ccccc4)nn3c2-c2ccc(-c3ccccc3)cc2)cc1 |  | 45.3 (≈ 103 µM) |  | > 50 | > 50 | >1 | 
Fc1ccc(-c2nc3ccccn3c2-c2cccc(-c3ccoc3)c2)cc1 | 19.2 (≈ 54.2 µM) | 66.2 (≈ 187 µM) | 3.4 | 5.6 (≈ 15.8 µM) | 1.7 (≈ 4.8 µM) | 3.2 | 
Fc1ccc(-c2nc3ccc(-c4ccccc4)nn3c2-c2cccc(-c3ccccc3)c2)cc1 | 11.3 (≈ 25.6 µM) | 15.9 (≈ 36 µM) | 1.4 | 25 (≈ 56.6 µM) | 1.23 (≈ 2.79 µM) | 20 | 
CC(C)(C)c1nc2ccc(-c3ccsc3)nn2c1-c1cccc(-c2ccccc2)c1 | 22.7 (≈ 55.4 µM) | 63.2 (≈ 154 µM) | 2.8 | > 100 | 37.9 (≈ 92.5 µM) | >2.6 | 
COc1ccccc1-c1nc2ccccn2c1-c1cccc(-c2ccc(O)cc2)c1 | 18.8 (≈ 47.9 µM) | 43.8 (≈ 112 µM) | 2.3 | > 100 | 17.7 (≈ 45.1 µM) | >5.6 | 
CC(C)(C)c1nc2ccc(-c3ccsc3)nn2c1-c1cccc(-c2ccc(O)cc2)c1 | 5 (≈ 11.7 µM) | 15 (≈ 35.2 µM) | 3 | > 100 | 14.2 (≈ 33.4 µM) | >7.1 | 
COc1ccccc1-c1nc2ccc(-c3ccsc3)nn2c1-c1cccc(-c2ccccc2O)c1 | 4.8 (≈ 10.1 µM) | > 205 | >43 | 16.2 (≈ 34.1 µM) | 1.36 (≈ 2.86 µM) | 12 | 60
c1ccc(-c2cccc(-c3c(-c4ccsc4)nc4ccc(-c5ccsc5)cn34)c2)cc1 | 64.5 (≈ 148 µM) | > 115 | >1.8 | > 100 | 6.6 (≈ 15.2 µM) | >15.2 | 
Fc1ccc(-c2nc3ccccn3c2-c2ccc(-c3ccccc3)cc2)cc1 | 2.64 (≈ 7.24 µM) | 36 (≈ 98.8 µM) |  |  |  |  | 
COc1cccc(-c2nc3ccc(-c4ccsc4)cn3c2-c2cccc(-c3ccccc3)c2)c1 | 52.4 (≈ 114 µM) | 85.2 (≈ 186 µM) | 1.6 | > 100 | 15 (≈ 32.7 µM) | >6.7 | 
CC(C)(C)c1nc2ccc(-c3ccsc3)nn2c1-c1cccc(-c2ccccc2O)c1 | 30.1 (≈ 70.7 µM) | 75.3 (≈ 177 µM) | 2.5 | > 100 | > 100 |  | 
Fc1ccc(-c2nc3ccc(N4CCOCC4)nn3c2-c2ccc(-c3ccccc3)cc2)cc1 |  | 33.3 (≈ 73.9 µM) |  | > 50 | > 50 | >1 | 
Fc1ccc(-c2nc3ccccn3c2-c2cccc(-c3ccco3)c2)cc1 | 12.8 (≈ 36.1 µM) | 24.7 (≈ 69.7 µM) | 1.9 |  |  |  | 
Fc1ccc(-c2nc3ccc(-c4ccccc4)cn3c2-c2ccc(-c3ccccc3)cc2)cc1 | 4.5 (≈ 10.2 µM) | 11.4 (≈ 25.9 µM) | 2.5 | 30 (≈ 68.1 µM) | > 30 |  | 
CC(C)(C)c1nc2ccc(-c3ccsc3)nn2c1-c1cccc(-c2ccco2)c1 | 8.6 (≈ 21.5 µM) | 41.3 (≈ 103 µM) | 4.8 | > 100 | > 100 |  | 
COc1ccccc1-c1nc2ccccn2c1-c1cccc(-c2cccc(O)c2)c1 | 3.5 (≈ 8.92 µM) | 40.3 (≈ 103 µM) | 11.4 |  |  |  | 
Fc1ccc(-c2nc3ccc(N4CCOCC4)nn3c2-c2cccc(-c3ccccc3)c2)cc1 |  | 11.1 (≈ 24.6 µM) |  | 12 (≈ 26.6 µM) | 4 (≈ 8.88 µM) | 3 | 
